In ChEMBL document CHEMBL4673287, “Synthesis and biological evaluation of novel antipsychotic trans-4-(2-(1,2,4,5-tetrahydro-3H-benzo[d]azepin-3-yl)ethyl)cyclohexan-1-amine derivatives targeting dopamine/serotonin receptor subtypes” (Bioorg Med Chem Lett, 2021):

Legend:
[1] = target: T1, 5-hydroxytryptamine receptor 1A (Homo sapiens, UniProt P08908); assay: Displacement of [3H]OH-DPAT from recombinant human 5-HT1A receptor expressed in human HEK293 cells; format: cell-based
T1 sequence (P08908 whole entry): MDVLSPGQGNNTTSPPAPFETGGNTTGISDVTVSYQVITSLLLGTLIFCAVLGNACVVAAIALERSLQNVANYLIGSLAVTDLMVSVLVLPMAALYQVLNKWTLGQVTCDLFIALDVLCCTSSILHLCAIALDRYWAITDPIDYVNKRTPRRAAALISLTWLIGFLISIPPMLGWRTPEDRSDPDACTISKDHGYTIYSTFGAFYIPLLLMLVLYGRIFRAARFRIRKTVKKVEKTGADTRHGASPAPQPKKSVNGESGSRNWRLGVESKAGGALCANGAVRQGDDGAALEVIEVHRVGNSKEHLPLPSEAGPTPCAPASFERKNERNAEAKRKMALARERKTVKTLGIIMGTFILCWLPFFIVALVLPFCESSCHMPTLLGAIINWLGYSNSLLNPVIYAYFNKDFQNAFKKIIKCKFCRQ
In short: (§1)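 Eight-concentration displacement curves, two independent experiments in duplicate, value is the mean Ki.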

[2] = target: T2, D(2) dopamine receptor (Homo sapiens, UniProt P14416); assay: Displacement of [3H]-spiperone from recombinant human D2L receptor expressed in CHO cells; format: cell-based; in short: as §1
[3] = target: T3, D(3) dopamine receptor (Homo sapiens, UniProt P35462); assay: Displacement of [3H]methyl-spiperone from recombinant human D3 receptor expressed in CHO cells; format: cell-based
[4] = target: Histamine H1 receptor (Homo sapiens) (UniProt P35367); assay: Displacement of [3H]-pyrilamine from human H1 histamine receptor expressed in human HEK293 cells at 10 uM relative to control; format: cell-based
[5] = target: T4, 5-hydroxytryptamine receptor 2A (Homo sapiens, UniProt P28223); assay: Displacement of [3H]ketanserin from recombinant human 5-HT2A receptor expressed in human HEK293 cells at 10 uM relative to control; format: cell-based
[6] = target: Adrenergic receptor alpha-1 (Rattus norvegicus) (UniProt P15823+P23944+P43140); assay: Displacement of [3H]-prazosin from adrenergic alpha1 in rat cerebral cortex at 10 uM relative to control; format: tissue-based
[7] = tested on: Rattus norvegicus; assay: Antipsychotic activity in orally dosed Sprague-Dawley rat assessed as inhibition of PCP-induced hyperactivity administered 20 mins before PCP stimulation and measured after 1 hr; format: functional, organism-based; conditions: dose 1-10 mg/kg, time 80.0 min
In short: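 Male Sprague-Dawley rats dosed orally 20 min before PCP (5 mg/kg) injection. Locomotor activity recorded for 1 h after PCP, read as total travel distance. Mean ± standard error of the mean, n = 8-10 per group.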

[8] = Metabolic stability in rat liver microsomes assessed as half life; format: ADME, Microsome
[9] = Metabolic stability in human liver microsomes assessed as intrinsic clearance; format: ADME, Microsome; conditions: read-out: CLH
[10] = Metabolic stability in rat liver microsomes assessed as intrinsic clearance; format: ADME, Microsome; conditions: read-out: CLH
[11] = Metabolic stability in human liver microsomes assessed as half life; format: ADME, Microsome
[12] = target: T4, 5-hydroxytryptamine receptor 2A; assay: Displacement of [3H]ketanserin from recombinant human 5-HT2A receptor expressed in human HEK293 cells; format: cell-based; in short: as §1
[13] = target: T5, 5-hydroxytryptamine receptor 1A (Homo sapiens) (UniProt P08908); assay: Displacement of [3H]OH-DPAT from recombinant human 5-HT1A receptor expressed in human HEK293 cells at 10 uM relative to control; format: cell-based
T5 sequence (whole entry): T1 sequence (P08908 whole entry)

[14] = target: T2, D(2) dopamine receptor; assay: Displacement of [3H]-spiperone from recombinant human D2L receptor expressed in CHO cells at 10 uM relative to control; format: cell-based
[15] = target: T3, D(3) dopamine receptor; assay: Displacement of [3H]methyl-spiperone from recombinant human D3 receptor expressed in CHO cells at 10 uM relative to control; format: cell-based

T3 sequence (P35462 whole entry): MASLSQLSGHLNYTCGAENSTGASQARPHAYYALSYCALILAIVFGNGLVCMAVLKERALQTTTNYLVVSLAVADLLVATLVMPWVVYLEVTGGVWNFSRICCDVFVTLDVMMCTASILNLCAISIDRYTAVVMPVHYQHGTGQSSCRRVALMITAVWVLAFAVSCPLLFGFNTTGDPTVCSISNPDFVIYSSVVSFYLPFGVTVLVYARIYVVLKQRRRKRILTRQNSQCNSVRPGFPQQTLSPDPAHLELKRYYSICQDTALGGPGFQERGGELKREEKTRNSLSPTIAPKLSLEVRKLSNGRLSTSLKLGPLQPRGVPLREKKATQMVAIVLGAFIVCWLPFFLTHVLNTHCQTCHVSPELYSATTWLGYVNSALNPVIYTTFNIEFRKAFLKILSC
Sequence of Histamine H1 receptor (Homo sapiens) (P35367 whole entry): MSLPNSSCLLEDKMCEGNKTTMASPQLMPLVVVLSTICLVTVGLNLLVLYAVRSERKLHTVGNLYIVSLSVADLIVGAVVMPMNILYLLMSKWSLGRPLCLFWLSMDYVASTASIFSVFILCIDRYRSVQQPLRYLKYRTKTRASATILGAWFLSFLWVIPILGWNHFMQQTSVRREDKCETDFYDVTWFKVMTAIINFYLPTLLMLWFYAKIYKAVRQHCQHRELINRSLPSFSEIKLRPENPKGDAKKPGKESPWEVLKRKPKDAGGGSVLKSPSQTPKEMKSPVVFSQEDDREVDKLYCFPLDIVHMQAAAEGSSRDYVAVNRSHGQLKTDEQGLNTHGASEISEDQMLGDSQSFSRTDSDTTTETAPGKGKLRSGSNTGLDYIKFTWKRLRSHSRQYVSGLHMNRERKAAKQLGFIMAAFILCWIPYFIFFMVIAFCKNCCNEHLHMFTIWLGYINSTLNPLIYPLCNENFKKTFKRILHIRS
T4 sequence (P28223 whole entry): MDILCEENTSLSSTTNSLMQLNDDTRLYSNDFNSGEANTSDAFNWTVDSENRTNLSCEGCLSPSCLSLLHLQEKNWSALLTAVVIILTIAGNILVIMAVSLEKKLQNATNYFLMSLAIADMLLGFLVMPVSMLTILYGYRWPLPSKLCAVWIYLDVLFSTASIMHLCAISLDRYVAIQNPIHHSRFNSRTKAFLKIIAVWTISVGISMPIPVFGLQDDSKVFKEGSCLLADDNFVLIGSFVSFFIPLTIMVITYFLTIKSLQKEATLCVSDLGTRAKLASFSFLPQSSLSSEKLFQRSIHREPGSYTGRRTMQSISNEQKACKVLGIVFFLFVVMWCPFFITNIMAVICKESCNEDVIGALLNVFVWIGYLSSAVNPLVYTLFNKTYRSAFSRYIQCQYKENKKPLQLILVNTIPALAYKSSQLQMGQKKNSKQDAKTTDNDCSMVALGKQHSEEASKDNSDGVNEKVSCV
T2 sequence (P14416 whole entry): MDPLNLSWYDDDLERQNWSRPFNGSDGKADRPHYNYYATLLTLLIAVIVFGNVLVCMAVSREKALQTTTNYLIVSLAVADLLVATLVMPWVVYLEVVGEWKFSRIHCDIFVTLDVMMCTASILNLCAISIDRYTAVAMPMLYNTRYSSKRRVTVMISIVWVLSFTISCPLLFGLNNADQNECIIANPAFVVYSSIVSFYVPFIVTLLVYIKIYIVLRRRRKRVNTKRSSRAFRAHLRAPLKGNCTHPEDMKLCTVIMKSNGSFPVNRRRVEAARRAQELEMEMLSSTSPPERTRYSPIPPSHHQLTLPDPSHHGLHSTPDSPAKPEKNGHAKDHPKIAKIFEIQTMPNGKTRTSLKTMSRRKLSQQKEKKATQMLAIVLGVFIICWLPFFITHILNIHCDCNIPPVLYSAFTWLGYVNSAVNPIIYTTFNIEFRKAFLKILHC

Compound | Ki [1] | Ki [2] | Ki [3] | inhibition [4] | inhibition [5] | inhibition [6] | other results
C[C@H]1CN(CC[C@H]2CC[C@H](NC(=O)[C@@H]3CCCN3)CC2)CCc2ccc(Cl)cc21 | 74.7 nM | 25.3 nM | 9.5 nM | 60.1% | 89% | 75.8% | 
CN1CCN(C2=Nc3cc(Cl)ccc3Nc3ccccc32)CC1 |  |  |  |  |  |  | Activity [7]: Dose-dependent effect
C[C@H]1CN(CC[C@H]2CC[C@H](NC(=O)N(C)C)CC2)CCc2ccc(Cl)cc21 | 14.5 nM | 5.9 nM | 0.5 nM | 59.6% |  | 44.1% | Activity [7]: Dose-dependent effect; half-life [8]: 23.2 min; microsomal CLint [9]: 42.4 µL/min/mg; microsomal CLint [10]: 59.7 µL/min/mg; half-life [11]: 32.7 min; Ki [12]: 25.6 nM
C[C@H]1CN(CC[C@H]2CC[C@H](N3C(=O)[C@H]4CCCC[C@H]4C3=O)CC2)CCc2ccc(Cl)cc21 | 6.6 nM | 14.1 nM | 9.3 nM | 86.1% | 76.9% | 63.2% | 
C[C@H]1CN(CC[C@H]2CC[C@H](NC(=O)N(C)c3ccccc3)CC2)CCc2ccc(Cl)cc21 |  | 189 nM | 17.2 nM | 75% | 58.8% | 38.6% | inhibition ([13]; filed as antagonist): 82.3%
C[C@H]1CN(CC[C@H]2CC[C@H](NC(=O)C3CCCCC3)CC2)CCc2ccc(Cl)cc21 |  | 99.3 nM | 17.5 nM | 36.8% | 38.2% | 35.3% | inhibition [13]: 69.9%
C[C@H]1CN(CC[C@H]2CC[C@H](N3C(=O)CC4(CCCC4)CC3=O)CC2)CCc2ccc(Cl)cc21 | 4.3 nM | 12.1 nM | 1.2 nM |  |  | 60.9% | Ki [12]: 16.2 nM
C[C@H]1CN(CC[C@H]2CC[C@H](N3C(=O)CCC3=O)CC2)CCc2ccc(Cl)cc21 | 93.4 nM |  | 191 nM | 62.4% | 47.4% | 62.1% | inhibition [14]: 79.8%
CC1CN(CC[C@H]2CC[C@H](NC(=O)N(C)C)CC2)CCc2ccc(Cl)cc21 (mixture of isomers) |  |  |  | 25.8% | 19.6% | 38% | inhibition [15]: 68%; inhibition [14]: 54.5%; inhibition [13]: 26.9%
C[C@H]1CN(CC[C@H]2CC[C@H](NC(=O)C3CC3)CC2)CCc2ccc(Cl)cc21 | 191 nM | 9.8 nM | 8.2 nM | 33.2% | 56.6% | 57.6% | 
CCN(C)C(=O)N[C@H]1CC[C@H](CCN2CCc3ccc(Cl)cc3[C@@H](C)C2)CC1 | 36 nM | 23.9 nM | 7.2 nM | 49.7% | 85.9% | 43.5% | 
CCN(CC)C(=O)N[C@H]1CC[C@H](CCN2CCc3ccc(Cl)cc3[C@@H](C)C2)CC1 |  | 91.1 nM | 15 nM | 69.2% | 73.6% | 29.1% | inhibition [13]: 75.2%
C[C@H]1CN(CC[C@H]2CC[C@H](N3C(=O)[C@@H]4[C@H](C3=O)[C@@H]3C=C[C@H]4C3)CC2)CCc2ccc(Cl)cc21 | 22.8 nM | 43.7 nM | 6.9 nM |  | 82.8% | 74.4% | 
C[C@H]1CN(CC[C@H]2CC[C@H](NC(=O)Nc3ccccc3)CC2)CCc2ccc(Cl)cc21 |  | 2.8 nM | 1.5 nM |  | 67% | 53.8% | inhibition ([4]; filed as antagonist): 88.2%
COc1ccc2[nH]c([S+]([O-])Cc3ncc(C)c(OC)c3C)nc2c1 (centres undefined) [OMEPRAZOLE] |  |  |  |  |  |  | half-life [8]: 38.5 min; microsomal CLint [10]: 193 µL/min/mg
CCCC(=O)N[C@H]1CC[C@H](CCN2CCc3ccc(Cl)cc3[C@@H](C)C2)CC1 |  | 84 nM | 8.1 nM | 27% | 52.7% | 18.7% | inhibition [13]: 81.3%
C[C@@H]1CN(CC[C@H]2CC[C@H](NC(=O)N(C)C)CC2)CCc2ccc(Cl)cc21 |  | 290 nM | 195 nM | 46.5% | 72% | 48.3% | inhibition [13]: 83.9%
C[C@H]1CN(CC[C@H]2CC[C@H](NC(=O)[C@@H]3CCCO3)CC2)CCc2ccc(Cl)cc21 | 98.3 nM | 20.6 nM | 19.1 nM | 32.2% | 69.6% | 36.4% | 
COc1ccc2c(c1)[C@]13CCCC[C@@H]1[C@H](C2)N(C)CC3 [DEXTROMETHORPHAN] |  |  |  |  |  |  | microsomal CLint [9]: 59.7 µL/min/mg; half-life [11]: 23.2 min
C[C@H]1CN(CC[C@H]2CC[C@H](N3C(=O)c4ccccc4C3=O)CC2)CCc2ccc(Cl)cc21 |  | 5.8 nM |  | 40.8% | 36.3% | 37.2% | inhibition [15]: 82%; inhibition [13]: 82.6%
C[C@H]1CN(CC[C@H]2CC[C@H](NC(=O)N3CCCC3)CC2)CCc2ccc(Cl)cc21 | 5.3 nM | 6.3 nM | 1.1 nM | 56.8% | 87.4% | 60.3% | 
C[C@H]1CN(CC[C@H]2CC[C@H](N3C(=O)[C@@H]4[C@@H]5CC[C@@H](C5)[C@@H]4C3=O)CC2)CCc2ccc(Cl)cc21 | 24.9 nM | 31.6 nM | 3.3 nM |  | 80.8% | 79.2% | 
C[C@H]1CN(CC[C@H]2CC[C@H](NC(=O)N3CCOCC3)CC2)CCc2ccc(Cl)cc21 |  | 2.9 nM | 1.8 nM | 33.3% | 50.6% | 48% | inhibition [13]: 86.1%
C[C@H]1CN(CC[C@H]2CC[C@H](NC(=O)c3ccco3)CC2)CCc2ccc(Cl)cc21 | 10.6 nM | 19.3 nM | 1.8 nM |  |  |  | 
